Usually pIC50 stands for −log10 of the IC50, conventionally taken in molar units.

The values below come from ChEMBL document CHEMBL3124914, “Cytotoxic clerodane diterpenes from Zuelania guidonia” (J Nat Prod, 2014).

Molecules are shown by their SMILES. pIC50: −log10 of the molar value.

One experiment deals with PBMC. Nature of the experiment: Cytotoxicity against human PBMC assessed as cell viability after 24 hrs by MTT assay. It counts as cell-based. The method in brief:
(§1)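 Cells kept at 37 °C, 5% CO2 in RPMI 1640 with 10% heat-inactivated FBS, […] streptomycin, and 100 U/mL penicillin. Seeding per well: 1.2 × 10^4 for MIA-PaCa-2, 4 × 10^4 for CCRF-CEM and CEM-ADR5000, and 2 × 10^5 for PBMCs from healthy donors. Compounds were given in DMSO (0.1% DMSO solvent control) at various concentrations for 24 h. Read-out was MTT, and IC50 was taken by nonlinear regression.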

Experiment [1] is described as follows: Cytotoxicity against human CEM/ADR5000 cells assessed as cell viability after 24 hrs by MTT assay. The format is functional, cell-based. The note with it: ADR5000, 24 h. The method in brief:
as §1

The test system of a further experiment is CCRF-CEM. Nature of the experiment: Cytotoxicity against human CCRF-CEM cells assessed as cell viability after 24 hrs by MTT assay. It counts as functional, cell-based. Put shortly: as §1
(Tetrazolium dyes change colour on reduction, which living cells bring about.)

Experiment [2] in a line: Cytotoxicity against human MIAPaCa2 cells assessed as cell viability after 24 hrs by MTT assay. The note with it: MIA PaCa-2, 24 h. The format is functional, cell-based. Put shortly: as §1

Consider `C=CC(=C)CC[C@]1(C)[C@H](C)C[C@H](O)[C@@]23C(=C[C@@H](OC(=O)/C=C/c4ccccc4)C[C@@H]12)[C@@H](OC(C)=O)O[C@H]3OC(C)=O` (relative stereo), for which the pIC50 in the experiment with PBMC was under 5.00; in experiment [1] it was 5.34; with CCRF-CEM it was 5.80; in experiment [2], 5.34.

As to `C=CC(=C)CC[C@]1(C)[C@H](C)C[C@H](OC(=O)CC(O)CCCCCCCCC)[C@@]23C(=C[C@H](O)C[C@@H]12)[C@@H](OC(C)=O)O[C@H]3OC(C)=O` (relative stereo), the pIC50 in the experiment on PBMC was under 5.00; in experiment [1], 5.24; in the experiment on CCRF-CEM it was 5.60; in experiment [2], 5.13.

For the compound `C=CC(=C)[C@H](O)C[C@]1(C)[C@H](C)C[C@H](OC(=O)CC(O)CCCCCCCCC)[C@@]23C(=C[C@H](O)C[C@@H]12)[C@@H](OC(C)=O)O[C@H]3OC(C)=O` (relative stereo), the pIC50 with PBMC was under 5.00; in experiment [1] it was under 5.00; in the experiment with CCRF-CEM it was 5.26; in experiment [2], under 5.00.

Regarding `CC(=O)O[C@H]1O[C@@H](OC(C)=O)[C@]23C1=C[C@H](O)C[C@H]2[C@](C)(CCC1=CCOOC1)[C@H](C)C[C@@H]3OC(=O)/C=C/c1ccccc1` (relative stereo), the pIC50 in the experiment with PBMC is under 5.00; in experiment [1], 5.12; in the experiment on CCRF-CEM, 5.72; in experiment [2], 5.16.

In the case of `C=CC(=C)[C@@H](O)C[C@]1(C)[C@H](C)C[C@H](OC2OC[C@@H](O)[C@H](O)[C@H]2O)[C@@]23C(=C[C@H](OC(=O)CCCCCCCCC)C[C@@H]12)[C@@H](OC(C)=O)O[C@H]3OC(C)=O` (relative stereo), the pIC50 in the experiment on PBMC was under 5.00; in experiment [1], under 5.00; with CCRF-CEM, 5.04; in experiment [2], under 5.00.

As for `CCCCCCCCCC(=O)O[C@H]1C=C2[C@@H](OC(C)=O)O[C@@H](OC(C)=O)[C@]23[C@@H](OC2OC[C@@H](O)[C@H](O)[C@H]2O)C[C@@H](C)[C@@](C)(C[C@H](O)C2=CCOOC2)[C@@H]3C1` (relative stereo), the pIC50 is under 5.00 with PBMC, under 5.00 in experiment [1], 5.10 in the experiment with CCRF-CEM and under 5.00 in experiment [2].

On to `CCCCCCCCCC(=O)O[C@H]1C=C2[C@@H](OC(C)=O)O[C@@H](OC(C)=O)[C@]23[C@@H](OC2OC[C@@H](O)[C@H](O)[C@H]2O)C[C@@H](C)[C@@](C)(C[C@@H](O)C2=CCOOC2)[C@@H]3C1` (relative stereo), for which the pIC50 in the experiment with PBMC is under 5.00; in experiment [1], under 5.00; in the experiment on CCRF-CEM it was 5.08; in experiment [2], under 5.00.

With `C=CC(=C)CC[C@]1(C)[C@H](C)CC[C@@]23C(=CC(=O)C[C@@H]12)[C@@H](OC(C)=O)O[C@H]3OC(C)=O` (relative stereo), the pIC50 in the experiment with PBMC is under 5.00; in experiment [1], under 5.00; with CCRF-CEM it was 5.02; in experiment [2], under 5.00.

With `C=CC(=C)CC[C@]1(C)[C@H](C)C[C@H](OC(=O)/C=C/c2ccccc2)[C@@]23C(=C[C@H](O)C[C@@H]12)[C@@H](OC(C)=O)O[C@H]3OC(C)=O` (relative stereo), the pIC50 with PBMC is under 5.00; in experiment [1], 5.07; with CCRF-CEM, 5.28; in experiment [2], under 5.00.

Consider `CC[C@@]1(O)C(=O)OCc2c1cc1n(c2=O)Cc2cc3ccccc3nc2-1` [CAMPTOTHECIN], for which the pIC50 in the experiment on PBMC was under 5.00; in experiment [1], 6.52; in the experiment with CCRF-CEM, 7.10; in experiment [2], under 5.00.

Regarding `COc1cccc2c1C(=O)c1c(O)c3c(c(O)c1C2=O)C[C@@](O)(C(=O)CO)C[C@@H]3O[C@H]1C[C@H](N)[C@H](O)[C@H](C)O1` [DOXORUBICIN], the negative-log IC50 (pIC50) with PBMC was under 5.00; in experiment [1], under 5.00; in the experiment with CCRF-CEM, 6.30; in experiment [2], 5.32.
